Test results published in ChEMBL document CHEMBL3797026, “Caatinga plants: Natural and semi-synthetic compounds potentially active against Trichomonas vaginalis” (Bioorg Med Chem Lett, 2016).
Values after ≈ are worked out from the molar mass of the structure shown. Active and inactive are the calls of the source. The calls are words filed in the database; no cut-off is given here.

Experiments:
[1] = system: Trichomonas vaginalis; assay: Antitrichomonal activity against metronidazole-sensitive Trichomonas vaginalis ATCC 30236 clinical isolate trophozoites assessed as parasite viability at 100 uM after 24 hrs by trypan blue dye based hemocytometry; type: functional
Outline: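 Single-concentration screen at 100 µM with trophozoites at 1.0 × 10^5/mL. Incubation was 24 h at 37 °C in 5.0% CO2, with a 0.62% DMSO vehicle control and 100 µM metronidazole as positive control. Viable parasites were counted by hemocytometer using motility, normal morphology and 0.2% trypan blue exclusion, and reported as % of untreated. Three experiments were run in triplicate.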

[2] = system: Trichomonas vaginalis; assay: Antitrichomonal activity against metronidazole-resistant Trichomonas vaginalis TV-LACM2R clinical isolate trophozoites; type: functional
[3] = system: Trichomonas vaginalis; assay: Antitrichomonal activity against metronidazole-resistant Trichomonas vaginalis TV-LACM2R clinical isolate trophozoites assessed as reduction in parasite viability at 15 uM after 24 hrs by trypan blue dye based hemocytometry; type: functional
Outline: (§1)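 Trophozoites at 1.0 × 10^5/mL were incubated 24 h at 37 °C in 5.0% CO2. Viable parasites were counted by hemocytometer, judged by motility, normal morphology and exclusion of 0.2% trypan blue. Viability is expressed as a percentage of untreated parasites. Three independent parasite suspensions were each run in triplicate, reported as mean ± SD.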

[4] = Cytotoxicity against HMVII cells assessed as reduction in cell viability after 48 hrs by MTT assay; type: cell-based, HMV-2; conditions: human
[5] = Selectivity index, ratio of CC50 for african green monkey Vero cells to IC50 for metronidazole-sensitive Trichomonas vaginalis ATCC 30236 clinical isolate trophozoites after 24 hrs; type: functional
Outline: (§2)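 Selectivity index calculated as CC50 in the mammalian line (MTT, 24 or 48 h exposure) divided by the anti-T. vaginalis IC50.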

[6] = system: Trichomonas vaginalis; assay: Antitrichomonal activity against metronidazole-sensitive Trichomonas vaginalis ATCC 30236 clinical isolate trophozoites assessed as parasite viability after 24 hrs by trypan blue dye based hemocytometry; type: functional, organism-based; conditions: ATCC 30236, 24 h
Outline: (§3)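 Trophozoites (1.0 × 10^5/mL) were cultured in TYM and exposed to a dilution series from 100 to 0.78 µM for 24 h. Viable counts were taken by hemocytometer with 0.2% trypan blue exclusion and compared with untreated parasites. To confirm the MIC, parasites were transferred to fresh TYM medium. Triplicates were run with three independent cultures.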

[7] = system: Trichomonas vaginalis; assay: Antitrichomonal activity against metronidazole-sensitive Trichomonas vaginalis ATCC 30236 clinical isolate trophozoites assessed as membrane projections and holes at 50 uM after 2 hrs by scanning microscopic analysis; type: functional, organism-based
Outline: (§4)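 Scanning EM: trophozoites (1.0 × 10^5/mL) were treated or not with 50 µM. They were fixed in 2.5% glutaraldehyde in 0.1 M sodium cacodylate pH 7.2, post-fixed in 1.0% OsO4 in the same buffer, and dehydrated in acetone. Untreated trophozoites served as control.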

[8] = system: Trichomonas vaginalis; assay: Antitrichomonal activity against metronidazole-resistant Trichomonas vaginalis TV-LACM2R clinical isolate trophozoites assessed as reduction in parasite viability at 12.5 uM after 24 hrs by trypan blue dye based hemocytometry; type: functional, organism-based; outline: as §1
[9] = system: Trichomonas vaginalis; assay: Antitrichomonal activity against metronidazole-sensitive Trichomonas vaginalis ATCC 30236 clinical isolate trophozoites assessed as decrease in parasite viability at 50 to 100 uM after 24 hrs by trypan blue dye based hemocytometry; type: functional, organism-based; outline: as §3
[10] = Selectivity index, ratio of CC50 for HMVII cells to IC50 for metronidazole-sensitive Trichomonas vaginalis ATCC 30236 clinical isolate trophozoites after 48 hrs; type: functional; outline: as §2
[11] = system: Trichomonas vaginalis; assay: Antitrichomonal activity against metronidazole-sensitive Trichomonas vaginalis ATCC 30236 clinical isolate trophozoites assessed as parasite viability after 2 to 12 hrs by FDA/PI dye staining based flow cytometry; type: functional, organism-based
Outline: (§5)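 Flow cytometry: parasites were exposed or not to 50 µM for 0, 2, 4, 6 and 12 h, then co-stained with FDA and PI (10 µg/mL each) for 20 min. FDA-retaining cells with intact membranes were scored viable and PI-positive cells nonviable. Three parasite suspensions were tested in triplicate.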

[12] = Cytotoxicity against HMVII cells assessed as reduction in cell viability at 50 uM after 24 hrs by MTT assay; type: cell-based; conditions: human, hmv-2, 24 h
Outline: (§6)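 MTT assay: cells were grown in DMEM with 10% FBS at 37 °C in 5% CO2 and seeded at 3.0 × 10^4 or 1.0 × 10^4 cells/well overnight. Medium was replaced with fresh medium with or without 50 µM, with 0.2% Triton X-100 as positive control, for 24 or 48 h. MTT (0.5 mg/mL) was added for 1 h, formazan was dissolved in DMSO and read at 570 nm. Triplicates.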

[13] = Cytotoxicity against african green monkey Vero cells assessed as reduction in cell viability after 24 hrs by MTT assay; type: cell-based; conditions: chlorocebus sabaeus
[14] = system: HeLa; assay: Cytotoxicity against human HeLa cells assessed as reduction in cell viability at 50 uM after 48 hrs by MTT assay; type: cell-based; outline: as §6
[15] = system: Vero; assay: Cytotoxicity against african green monkey Vero cells assessed as reduction in cell viability at 50 uM after 24 to 48 hrs by MTT assay; type: cell-based; conditions: chlorocebus sabaeus; outline: as §6
[16] = Selectivity index, ratio of CC50 for HMVII cells to IC50 for metronidazole-sensitive Trichomonas vaginalis ATCC 30236 clinical isolate trophozoites after 24 hrs; type: functional; outline: as §2
[17] = system: Trichomonas vaginalis; assay: Antitrichomonal activity against metronidazole-sensitive Trichomonas vaginalis ATCC 30236 clinical isolate trophozoites assessed as rounded parasite at 50 uM after 2 hrs by scanning electron microscopic analysis; type: functional, organism-based; outline: as §4
[18] = system: Trichomonas vaginalis; assay: Antitrichomonal activity against metronidazole-sensitive Trichomonas vaginalis ATCC 30236 clinical isolate trophozoites assessed as parasite shape disruption at 50 uM after 2 hrs by scanning electron microscopy; type: functional, organism-based; outline: as §4
[19] = Cytotoxicity against HMVII cells assessed as reduction in cell viability after 24 hrs by MTT assay; type: cell-based, HMV-2; conditions: human
[20] = Selectivity index, ratio of CC50 for african green monkey Vero cells to IC50 for metronidazole-sensitive Trichomonas vaginalis ATCC 30236 clinical isolate trophozoites after 48 hrs; type: functional; outline: as §2
[21] = Cytotoxicity against HMVII cells assessed as reduction in cell viability at 50 uM after 48 hrs by MTT assay; type: cell-based; conditions: human, hmv-2, 48 h; outline: as §6
[22] = system: Trichomonas vaginalis; assay: Antitrichomonal activity against metronidazole-sensitive Trichomonas vaginalis ATCC 30236 clinical isolate trophozoites assessed as reduction of parasite viability after 2 hrs by FDA/PI dye staining based flow cytometry relative to control; type: functional; outline: as §5
[23] = system: Trichomonas vaginalis; assay: Antitrichomonal activity against metronidazole-resistant Trichomonas vaginalis TV-LACM2R clinical isolate trophozoites assessed as reduction in parasite viability at 12.5 uM after 24 hrs by trypan blue dye based hemocytometry in presence of metronidazole; type: functional, organism-based; outline: as §1
[24] = Cytotoxicity against african green monkey Vero cells assessed as reduction in cell viability after 48 hrs by MTT assay; type: cell-based; conditions: chlorocebus sabaeus
[25] = system: Trichomonas vaginalis; assay: Antitrichomonal activity against metronidazole-sensitive Trichomonas vaginalis ATCC 30236 clinical isolate trophozoites assessed as undulating membrane at 50 uM after 2 hrs by scanning electron microscopic analysis; type: functional, organism-based; outline: as §4
[26] = system: Trichomonas vaginalis; assay: Antitrichomonal activity against metronidazole-sensitive Trichomonas vaginalis ATCC 30236 clinical isolate trophozoites assessed as inhibition of parasite growth at 50 uM after 12 to 24 hrs by hemocytometry; type: functional, organism-based
Outline: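 Kinetic growth curve: trophozoites (1.0 × 10^5/mL) were incubated with or without 50 µM for 2, 4, 6, 12, 24, 48, 72 and 96 h. Parasites were counted by hemocytometer and expressed as trophozoites/mL relative to untreated controls.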

[27] = system: Trichomonas vaginalis; assay: Antitrichomonal activity against metronidazole-sensitive Trichomonas vaginalis ATCC 30236 clinical isolate trophozoites assessed as appearance of flagella at 50 uM after 2 hrs by scanning electron microscopic analysis; type: functional, organism-based; outline: as §4
[28] = system: HeLa; assay: Cytotoxicity against human HeLa cells assessed as reduction in cell viability at 50 uM after 24 hrs by MTT assay; type: cell-based; outline: as §6

Structure (SMILES): CCCCCC(=O)O[C@H]1CC[C@]2(C)[C@H]3CC=C4[C@@H]5CC(C)(C)CC[C@]5(C)CC[C@@]4(C)[C@]3(C)CC[C@H]2C1(C)C
- Activity [1]: 62.8%

Structure (SMILES): C=C(C)[C@@H]1CC[C@]2(C)CC[C@]3(C)[C@H](CC[C@@H]4[C@@]5(C)CC[C@H](OC(=O)CCCCC)C(C)(C)[C@@H]5CC[C@]43C)[C@@H]12
- Activity [1]: 71.4%

Structure (SMILES): CCCCCC(=O)O[C@H]1CC[C@]2(C)[C@H]3CC=C4[C@@H]5[C@@H](C)[C@H](C)CC[C@]5(C)CC[C@@]4(C)[C@]3(C)CC[C@H]2C1(C)C
- Activity [1]: 56.2%

Structure (SMILES): C[C@H]1[C@H](C)CC[C@]2(C)CC[C@]3(C)C(=CC[C@@H]4[C@@]5(C)CC[C@H](O)C(C)(C)[C@@H]5CC[C@]43C)[C@H]12
- Activity [1]: 76.1%

Structure (SMILES): CC(=O)O[C@H]1CC[C@]2(C)[C@H]3CC=C4[C@@H]5[C@@H](C)[C@H](C)CC[C@]5(C)CC[C@@]4(C)[C@]3(C)CC[C@H]2C1(C)C
- Activity [1]: 56.4%

Structure (SMILES): C=C(C)[C@@H]1CC[C@]2(C)CC[C@]3(C)[C@H](CC[C@@H]4[C@@]5(C)CC[C@H](OC(C)=O)C(C)(C)[C@@H]5CC[C@]43C)[C@@H]12 [LUPENYL ACETATE]
- Activity [1]: 59.8%

Structure (SMILES): C=C(C)[C@@H]1CC[C@]2(C)CC[C@]3(C)[C@H](CC[C@@H]4[C@@]5(C)CC[C@H](O)C(C)(C)[C@@H]5CC[C@]43C)[C@@H]12 [LUPEOL]
- Activity [1]: 117.8%

Structure (SMILES): Cc1ncc([N+](=O)[O-])n1CCO [METRONIDAZOLE]
- MIC [2]: 73 µM (≈ 12.5 µg/mL)
- Activity [1]: 0%
- Activity [3]: 80%

Structure (SMILES): CC1(C)CC[C@]2(C(=O)O)CC[C@]3(C)C(=CC[C@@H]4[C@@]5(C)CC[C@H](O)C(C)(C)[C@@H]5CC[C@]43C)[C@@H]2C1 [OLEANOLIC_ACID]
- Activity [1]: 78.3%

Structure (SMILES): C[C@H]1[C@H](C)CC[C@]2(C(=O)O)CC[C@]3(C)C(=CC[C@@H]4[C@@]5(C)CC[C@H](O)C(C)(C)[C@@H]5CC[C@]43C)[C@H]12 [URSOLIC ACID]
- CC50 at 48 h [4]: 69.5 µM
- Ratio CC50/IC50 [5]: 0.9
- Activity [1]: 0%
- IC50 [6]: 35.3 µM
- MIC [6]: 50 µM (≈ 22.8 µg/mL)
- Activity [7]: Active
- Activity [8]: Active
- Activity [9]: Active
- Ratio CC50/IC50 [10]: 1.97
- Activity [11]: Active
- Activity [12]: 60%
- CC50 at 24 h [13]: 31.9 µM
- Activity [14]: 90%
- Activity [15]: 30%
- Ratio CC50/IC50 [16]: 4.13
- Activity [17]: Active
- Activity [18]: Active
- CC50 at 24 h [19]: 146 µM
- Ratio CC50/IC50 [20]: 1.02
- Activity [21]: 90%
- Activity [22]: 98%
- Activity [23]: Active
- CC50 at 48 h [24]: 35.9 µM
- Activity [25]: Active
- growth inhibition (GI) [26]: Active
- Activity [27]: Active
- Activity [28]: 50%

Structure (SMILES): CC(=O)O[C@H]1CC[C@]2(C)[C@H]3CC=C4[C@@H]5CC(C)(C)CC[C@]5(C)CC[C@@]4(C)[C@]3(C)CC[C@H]2C1(C)C [beta-AMYRIN ACETATE]
- Activity [1]: 54.5%

Structure (SMILES): CC1(C)CC[C@]2(C)CC[C@]3(C)C(=CC[C@@H]4[C@@]5(C)CC[C@H](O)C(C)(C)[C@@H]5CC[C@]43C)[C@@H]2C1 [beta-AMYRIN]
- Activity [1]: 84.3%
